Experimental data from different studies.
Protocols differ between the studies behind these lines.
Effect on: metabolic stability
Species: human

CC(C)C[C@H](NC(=O)[C@H](CCc1ccccc1)NC(=O)CN1CCOCC1)C(=O)N[C@@H](Cc1ccccc1)C(=O)N[C@@H](CC(C)C)C(=O)[C@@]1(C)CO1  scaled CLint (liver microsomes; 2 µM; 1 h): 931 mL/min/kg
CCn1cc(C)c2c(C(O)c3ccc(Cl)c(F)c3)n(C)nc2c1=O (stereo not shown)  microsomal CLint (liver microsomes; 0.5 µM; pH 7.4): 23 µL/min/mg
CC(C)C[C@H](NC(=O)[C@@H]1COCCCCCC(=O)NCC(=O)N2CCC[C@H]2C(=O)N1)C(=O)[C@@]1(C)CO1  scaled CLint (liver microsomes; 2 µM; 1 h): 22.5 mL/min/kg
CCN(CCN)c1ccc(Nc2cc(NC3CC3)n3ncc(C#N)c3n2)cc1-n1cnnc1  scaled CLint (liver microsomes): < 6.8 mL/min/kg
Cn1nc2c(=O)n(C3CC3)ncc2c1[C@](N)(c1ccc(C(F)(F)F)c(Cl)c1)C1CC1  hepatocyte CLint (hepatocytes; 0.5 µM; pH 7.4): < 0.5 µL/min/10⁶ cells
Nc1ncnc2c1ncn2[C@@H]1O[C@H](CO)C[C@H]1O  microsomal CLint (liver microsomes; 1 µM): 142 µL/min/mg
CCOc1ccc2ccc(=O)oc2c1  hepatocyte CLint (hepatocytes; 1 µM): 60.6 µL/min/10⁶ cells
CC[N+]1(C)CCN(c2ccc(C(=O)Nc3cccc(C)n3)cc2)CC1  microsomal CLint (liver microsomes): < 3 µL/min/mg
C[C@]1(C(=O)[C@H](Cc2ccccc2)NC(=O)[C@@H]2COCCCCCC(=O)N3C[C@H](F)C[C@H]3C(=O)N2)CO1  scaled CLint (liver microsomes; 2 µM; 1 h): 93.1 mL/min/kg
CCC(CC)COC(=O)[C@H](C)N[P@@](=O)(OC[C@@H]1C[C@@H](O)[C@H](n2cnc3c(N)ncnc32)O1)Oc1ccccc1  microsomal CLint (liver microsomes; 1 µM): 2610 µL/min/mg
O=c1ccc2ccc(O)cc2o1  scaled CLint (liver microsomes): 939 mL/min/kg
CCn1ccc2c([C@](O)(c3cnc(C(F)(F)F)c(Cl)c3)C3CC3)n(C)nc2c1=O  microsomal CLint (liver microsomes; 0.5 µM; pH 7.4): < 3 µL/min/mg
CC1(CN)CCN(c2cnc3c(Sc4ccncc4Cl)n[nH]c3n2)CC1  scaled CLint (liver microsomes): 34 mL/min/kg
CCn1cnc2c([C@@](O)(CC)c3ccc(C(F)(F)F)nc3)n(C)nc2c1=O  microsomal CLint (liver microsomes; 0.5 µM; pH 7.4): < 3 µL/min/mg
CCOc1ccc(NC(C)=O)cc1  microsomal CLint (liver microsomes): 20.7 µL/min/mg
Cn1nc2c(=O)n(C3CC3)nc(C3CC3)c2c1Cc1ccc(C(F)(F)F)c(F)c1  microsomal CLint (liver microsomes; 0.5 µM; pH 7.4): 4.6 µL/min/mg
CC(C)C[C@H](NC(=O)[C@@H]1COCCCCCC(=O)N2C[C@H](F)C[C@H]2C(=O)N1)C(=O)[C@@]1(C)CO1  scaled CLint (liver microsomes; 2 µM; 1 h): 32.4 mL/min/kg
Cn1c(=O)c2c(ncn2C)n(C)c1=O  hepatocyte CLint (hepatocytes; 0.5 µM; pH 7.4): 1.85 µL/min/10⁶ cells
O=C1CC[C@H](N2Cc3cc(N4CCN(CC5CCN(c6ccc([C@@H]7c8ccc(O)cc8CC[C@@H]7c7ccccc7)cc6)CC5)CC4)ccc3C2=O)C(=O)N1  hepatocyte CLint (hepatocytes; 1 µM): 13 µL/min/10⁶ cells
